This note sets out measurements from ChEMBL document CHEMBL4351008, “Discovery of novel pyrimidine-based benzothiazole derivatives as potent cyclin-dependent kinase 2 inhibitors with anticancer activity” (Eur J Med Chem, 2019).

Molecules are shown by their SMILES. A value given as a limit tells only on which side of the number the result lay.

In experiment [1] the test system is HCT-116. Put plainly: Induction of cell cycle arrest in human HCT116 cells assessed as accumulation at S phase at 0.35 uM incubated for 24 hrs by PI staining based flow cytometric analysis (reference value: 45.26%). It counts as functional.
Experiment [2] has as its system HCT-116. In words: Induction of cell cycle arrest in human HCT116 cells assessed as debris content at 0.7 uM incubated for 24 hrs by PI staining based flow cytometric analysis (reference value: 0%). Type of experiment: functional.
The subject of experiment [3] is HCT-116. In words: Induction of apoptosis in human HCT116 cells assessed as necrotic cells at 1.4 uM incubated for 24 hrs by Annexin-V-FITC/propidium iodide staining based flow cytometric analysis (reference value: 0%). It counts as functional. Background: Flow cytometry measures light scatter and fluorescence of single cells or particles in a stream.
Experiment [4] relates to HCT-116. Put plainly: Induction of apoptosis in human HCT116 cells assessed as live cells at 0.7 uM incubated for 24 hrs by Annexin-V-FITC/propidium iodide staining based flow cytometric analysis (reference value: 97.7%). Type of experiment: functional.
In experiment [5] the test system is HCT-116. In words: Induction of apoptosis in human HCT116 cells assessed as early apoptotic cells at 0.35 uM incubated for 24 hrs by Annexin-V-FITC/propidium iodide staining based flow cytometric analysis (reference value: 2.28%). Type of experiment: functional.
Experiment [6] concerns HCT-116. Put plainly: Induction of cell cycle arrest in human HCT116 cells assessed as debris content at 0.35 uM incubated for 24 hrs by PI staining based flow cytometric analysis (reference value: 0%). It counts as functional.
Experiment [7] concerns HCT-116. Put plainly: Induction of apoptosis in human HCT116 cells assessed as necrotic cells at 0.35 uM incubated for 24 hrs by Annexin-V-FITC/propidium iodide staining based flow cytometric analysis (reference value: 0%). It counts as functional.
Experiment [8] has as its target T1, CDK2/Cyclin A2 (Homo sapiens) (UniProt P24941+P20248). In words: Inhibition of CDK2/cyclin A2 (unknown origin) using histone H1 and ATP as substrate at 1 uM incubated for 40 mins by kinase-glo luminescence assay relative to control. It counts as protein-complex assay. The essentials:
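Recombinant CDK2/cyclin A2 (0.2 µg/mL) was run with 0.1 mg/mL histone H1 and 10 µM ATP in 40 mM Tris pH 7.4, 10 mM MgCl2, 0.1 mg/mL BSA and 1 mM DTT, for 40 min at 30 °C. Compound was tested at 1 µM final, with 1% DMSO final. Remaining ATP was quantified by Kinase-Glo Plus luminescence, which is inversely related to kinase activity.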

In experiment [9] the test system is HCT-116. In words: Induction of cell cycle arrest in human HCT116 cells assessed as accumulation at S phase at 0.7 uM incubated for 24 hrs by PI staining based flow cytometric analysis (reference value: 45.26%). It counts as functional.
The test system of a further experiment is HeLa. In words: Antiproliferative activity against human HeLa cells incubated for 48 hrs by MTT assay. Type of experiment: functional, cell-based. An outline of the steps:
(§1)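 Cells kept at 37 °C in humidified 5% CO2: MDA-MB-231, MCF-7, HeLa and HCT116 in RPMI-1640; PC-3 in DMEM/F12; both media had 10% FBS. Compounds came from 60 mM DMSO stocks diluted in medium. At 70–80% confluence, cells got fresh medium with compound for 48 h at 37 °C, with 0.1% DMSO as negative control. MTT (5 mg/mL stock) was added for 4 h, and formazan was dissolved in DMSO and read at 570 nm. % inhibition was taken relative to control, IC50 was fitted, and data are mean ± SD of three independent experiments in duplicate.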

Experiment [10] concerns HCT-116. Put plainly: Induction of apoptosis in human HCT116 cells assessed as live cells at 1.4 uM incubated for 24 hrs by Annexin-V-FITC/propidium iodide staining based flow cytometric analysis (reference value: 97.7%). Type of experiment: functional.
Experiment [11] has as its system HCT-116. In words: Induction of cell cycle arrest in human HCT116 cells assessed as accumulation at G0/G1 phase at 0.7 uM incubated for 24 hrs by PI staining based flow cytometric analysis (reference value: 37.26%). It counts as functional.
For experiment [12], the system named is HCT-116. Put plainly: Induction of cell cycle arrest in human HCT116 cells assessed as accumulation at G2/M phase at 0.7 uM incubated for 24 hrs by PI staining based flow cytometric analysis (reference value: 17.48%). Type of experiment: functional.
Experiment [13] relates to HCT-116. Put plainly: Induction of apoptosis in human HCT116 cells assessed as late apoptotic cells at 0.35 uM incubated for 24 hrs by Annexin-V-FITC/propidium iodide staining based flow cytometric analysis (reference value: 0.027%). It counts as functional.
Experiment [14] concerns HCT-116. In words: Induction of apoptosis in human HCT116 cells assessed as late apoptotic cells at 1.4 uM incubated for 24 hrs by Annexin-V-FITC/propidium iodide staining based flow cytometric analysis (reference value: 0.027%). It counts as functional.
In experiment [15] the test system is HCT-116. In words: Induction of apoptosis in human HCT116 cells assessed as early apoptotic cells at 1.4 uM incubated for 24 hrs by Annexin-V-FITC/propidium iodide staining based flow cytometric analysis (reference value: 2.28%). Type of experiment: functional.
For the next experiment, the system named is PC-3. In words: Antiproliferative activity against human PC3 cells incubated for 48 hrs by MTT assay. It counts as functional, cell-based. As to conditions: PC-3, 48 h. An outline of the steps: as §1
In general terms: Tetrazolium assays rely on reduction of a dye to a coloured formazan, in cell work by metabolically active cells.

The subject of experiment [16] is HCT-116. In words: Induction of cell cycle arrest in human HCT116 cells assessed as accumulation at G0/G1 phase at 0.35 uM incubated for 24 hrs by PI staining based flow cytometric analysis (reference value: 37.26%). Type of experiment: functional.
Experiment [17] concerns HCT-116. Put plainly: Antiproliferative activity against human HCT116 cells incubated for 48 hrs by MTT assay. Type of experiment: functional, cell-based. The settings on record: HCT-116, 48 h. An outline of the steps:
as §1

The subject of experiment [18] is HCT-116. In words: Induction of apoptosis in human HCT116 cells assessed as early apoptotic cells at 0.7 uM incubated for 24 hrs by Annexin-V-FITC/propidium iodide staining based flow cytometric analysis (reference value: 2.28%). It counts as functional.
The test system of a further experiment is MCF7. Put plainly: Antiproliferative activity against human MCF7 cells incubated for 48 hrs by MTT assay. Type of experiment: functional, cell-based. As to conditions: MCF7, 48 h. The essentials: as §1
In experiment [19] the test system is HCT-116. Put plainly: Induction of cell cycle arrest in human HCT116 cells assessed as accumulation at G2/M phase at 0.35 uM incubated for 24 hrs by PI staining based flow cytometric analysis (reference value: 17.48%). It counts as functional.
In experiment [20] the target is T1, CDK2/Cyclin A2 (Homo sapiens). In words: Potency index, ratio of AZD5438 IC50 to compound IC50 for CDK2/cyclin A2 (unknown origin) using histone H1 and ATP as substrate incubated for 40 mins by kinase-glo luminescence assay. Type of experiment: protein-complex assay. (Kinase-Glo reads ATP consumption through a luciferase reaction.)
In a further experiment the target is CDK2/Cyclin A2 (Homo sapiens, UniProt P24941). In words: Inhibition of CDK2/cyclin A2 (unknown origin) using histone H1 and ATP as substrate incubated for 40 mins by kinase-glo luminescence assay. It counts as protein-complex assay.
Experiment [21] relates to HCT-116. In words: Induction of apoptosis in human HCT116 cells assessed as live cells at 0.35 uM incubated for 24 hrs by Annexin-V-FITC/propidium iodide staining based flow cytometric analysis (reference value: 97.7%). Type of experiment: functional.
For another experiment, the system named is MDA-MB-231. Put plainly: Antiproliferative activity against human MDA-MB-231 cells incubated for 48 hrs by MTT assay. Type of experiment: functional, cell-based. As to conditions: MDA-MB-231, 48 h. An outline of the steps: as §1
Experiment [22] concerns HCT-116. Put plainly: Induction of cell cycle arrest in human HCT116 cells assessed as accumulation at G2/M phase at 1.4 uM incubated for 24 hrs by PI staining based flow cytometric analysis (reference value: 17.48%). Type of experiment: functional.
In experiment [23] the test system is HCT-116. In words: Induction of cell cycle arrest in human HCT116 cells incubated for 24 hrs by PI staining based flow cytometric analysis. Type of experiment: functional.
For experiment [24], the system named is HCT-116. Put plainly: Induction of apoptosis in human HCT116 cells incubated for 24 hrs by Annexin-V-FITC/propidium iodide staining based flow cytometric analysis. Type of experiment: functional, cell-based.
The subject of experiment [25] is HCT-116. Put plainly: Induction of cell cycle arrest in human HCT116 cells assessed as debris content at 1.4 uM incubated for 24 hrs by PI staining based flow cytometric analysis (reference value: 0%). Type of experiment: functional.
Experiment [26] deals with HCT-116. Put plainly: Induction of cell cycle arrest in human HCT116 cells assessed as accumulation at S phase at 1.4 uM incubated for 24 hrs by PI staining based flow cytometric analysis (reference value: 45.26%). It counts as functional.
Experiment [27] relates to HCT-116. Put plainly: Induction of cell cycle arrest in human HCT116 cells assessed as accumulation at G0/G1 phase at 1.4 uM incubated for 24 hrs by PI staining based flow cytometric analysis (reference value: 37.26%). It counts as functional.
Experiment [28] concerns HCT-116. In words: Induction of apoptosis in human HCT116 cells assessed as late apoptotic cells at 0.7 uM incubated for 24 hrs by Annexin-V-FITC/propidium iodide staining based flow cytometric analysis (reference value: 0.027%). It counts as functional.
In experiment [29] the test system is HCT-116. In words: Induction of apoptosis in human HCT116 cells assessed as necrotic cells at 0.7 uM incubated for 24 hrs by Annexin-V-FITC/propidium iodide staining based flow cytometric analysis (reference value: 0%). Type of experiment: functional.

One may read the inhibition as the percentage by which the read-out fell short of the control. A higher inhibition goes with strong suppression. Broadly, the IC50 is the concentration at which inhibition is half-maximal. A high value points to a need for much substance. As to `NS(=O)(=O)c1ccc(Nc2nccc(Nc3nc4ccc(F)cc4s3)n2)cc1`, the Activity was 39.03% in the experiment on HCT-116 [1]; 6.86% in the experiment on HCT-116 [2]; 0.414% in the experiment with HCT-116 [3]; 64.3% with HCT-116 [4]; 10.1% in the experiment on HCT-116 [5]; 0.74% with HCT-116 [6]. The Activity in the experiment on HCT-116 [7] came out at 0.027%; in the experiment with HCT-116 [9], 30.88%; with HCT-116 [10], 51.4%; with HCT-116 [11] it was 35.61%; with HCT-116 [12] it was 33.51%; in the experiment with HCT-116 [13], 9.07%. The Activity in the experiment on HCT-116 [14] is reported as 29.1%; in the experiment on HCT-116 [15], 19.1%; in the experiment with HCT-116 [16], 36.61%; with HCT-116 [18] it was 13%; in the experiment on HCT-116 [19], 24.36%; in the experiment on HCT-116 [21] it was 80.8%. The Activity in the experiment with HCT-116 [22] is 46.92%; in the experiment with HCT-116 [23] it was “Dose-dependent effect”; in the experiment with HCT-116 [24] it was “Dose-dependent effect”; in the experiment with HCT-116 [25], 39.3%; in the experiment with HCT-116 [26], 18.51%; in the experiment with HCT-116 [27], 34.57%. Further, the Activity in the experiment on HCT-116 [28] is recorded as 22.3%; in the experiment on HCT-116 [29] it was 0.384%. This molecule had an inhibition in [8] of 94%. Further, the half-maximal inhibitory concentration (IC50) with HeLa stood at 450 nM; in the experiment on PC-3, 920 nM; in the experiment with HCT-116 [17], 700 nM; in the experiment with MCF7 it was 10900 nM; against CDK2/Cyclin A2, 15.4 nM; in the experiment on MDA-MB-231, 1800 nM. Further, the Ratio IC50 in [20] was 3.
In turn, `Cc1cnc(Nc2ccc(S(N)(=O)=O)cc2)nc1Nc1nc2ccccc2s1` had an inhibition in experiment [8] of 91%. Also, the IC50 in the experiment with HeLa is 2800 nM; with PC-3, above 50000 nM; in the experiment on HCT-116 [17] it was 1660 nM; in the experiment with MCF7, above 50000 nM; on CDK2/Cyclin A2 it was 21.7 nM; in the experiment with MDA-MB-231, 16800 nM.
Regarding `NS(=O)(=O)c1ccc(Nc2ncc(F)c(Nc3nc4ccccc4s3)n2)cc1`, in experiment [8], the inhibition was determined as 93%. Besides, the IC50 with HeLa is 4520 nM; with PC-3 it was above 50000 nM; in the experiment with HCT-116 [17], 3260 nM; in the experiment on MCF7, above 50000 nM; at CDK2/Cyclin A2 it was 16.5 nM; with MDA-MB-231, 22600 nM.
